Measurements taken from ChEMBL document CHEMBL4257594 (J Med Chem, 2018).
The source made the active and inactive calls. The calls are words filed in the database; no cut-off is given here.

Columns and labels:
CYP3A4 = CYP3A4 (Homo sapiens, UniProt P08684); experiment: (§1) Inhibition of human liver microsome CYP3A4 at 1 uM expressed in baculosomes using fluorogenic-DBOMF as substrate preincubated for 10 mins followed by substrate addition and measured after 60 mins by fluorescence based assay; format: ADME, microsomes; details: recombinant CYP3A4 expressed in baculosomes, probe DBOMF (fluorogenic)
Outline: (§2)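 CYP3A4 baculosomes preincubated with drug at 1 µM for 10 min at 37 °C before Vivid green substrate added. Fluorescence (ex/em 485/520) read 60 min after substrate addition. Percent inhibition set against 10 μM ketoconazole as the 100% control; mean ± SD of three independent experiments run in triplicate.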

HUVEC [1] = experiment: Anti-angiogenic activity against HUVEC after 24 hrs by scintillation counting based [3H]-thymidine incorporation assay; format: functional, cell-based; details: Homo sapiens
Outline: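 HUVEC seeded at 2000 cells/well and left to settle overnight, then drug added in triplicate for 24 h. Mean ± SD of three independent experiments run in triplicate.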

Cytochrome P450 3A4 [2] = target: T1, Cytochrome P450 3A4 (Homo sapiens, UniProt P08684); experiment: as §1; format: ADME, microsomes; details: microsomes, 1 h, 1 µM; outline: as §2
[3] = target: T2, NPC intracellular cholesterol transporter 1 (Homo sapiens) (UniProt O15118); experiment: Binding affinity to NPC1 in HUVEC assessed as increase in cholesterol accumulation in late endosome/lysosome at 0.2 uM after 14 hrs by filipin staining-based confocal microscopy; format: cell-based
T2 sequence (whole entry): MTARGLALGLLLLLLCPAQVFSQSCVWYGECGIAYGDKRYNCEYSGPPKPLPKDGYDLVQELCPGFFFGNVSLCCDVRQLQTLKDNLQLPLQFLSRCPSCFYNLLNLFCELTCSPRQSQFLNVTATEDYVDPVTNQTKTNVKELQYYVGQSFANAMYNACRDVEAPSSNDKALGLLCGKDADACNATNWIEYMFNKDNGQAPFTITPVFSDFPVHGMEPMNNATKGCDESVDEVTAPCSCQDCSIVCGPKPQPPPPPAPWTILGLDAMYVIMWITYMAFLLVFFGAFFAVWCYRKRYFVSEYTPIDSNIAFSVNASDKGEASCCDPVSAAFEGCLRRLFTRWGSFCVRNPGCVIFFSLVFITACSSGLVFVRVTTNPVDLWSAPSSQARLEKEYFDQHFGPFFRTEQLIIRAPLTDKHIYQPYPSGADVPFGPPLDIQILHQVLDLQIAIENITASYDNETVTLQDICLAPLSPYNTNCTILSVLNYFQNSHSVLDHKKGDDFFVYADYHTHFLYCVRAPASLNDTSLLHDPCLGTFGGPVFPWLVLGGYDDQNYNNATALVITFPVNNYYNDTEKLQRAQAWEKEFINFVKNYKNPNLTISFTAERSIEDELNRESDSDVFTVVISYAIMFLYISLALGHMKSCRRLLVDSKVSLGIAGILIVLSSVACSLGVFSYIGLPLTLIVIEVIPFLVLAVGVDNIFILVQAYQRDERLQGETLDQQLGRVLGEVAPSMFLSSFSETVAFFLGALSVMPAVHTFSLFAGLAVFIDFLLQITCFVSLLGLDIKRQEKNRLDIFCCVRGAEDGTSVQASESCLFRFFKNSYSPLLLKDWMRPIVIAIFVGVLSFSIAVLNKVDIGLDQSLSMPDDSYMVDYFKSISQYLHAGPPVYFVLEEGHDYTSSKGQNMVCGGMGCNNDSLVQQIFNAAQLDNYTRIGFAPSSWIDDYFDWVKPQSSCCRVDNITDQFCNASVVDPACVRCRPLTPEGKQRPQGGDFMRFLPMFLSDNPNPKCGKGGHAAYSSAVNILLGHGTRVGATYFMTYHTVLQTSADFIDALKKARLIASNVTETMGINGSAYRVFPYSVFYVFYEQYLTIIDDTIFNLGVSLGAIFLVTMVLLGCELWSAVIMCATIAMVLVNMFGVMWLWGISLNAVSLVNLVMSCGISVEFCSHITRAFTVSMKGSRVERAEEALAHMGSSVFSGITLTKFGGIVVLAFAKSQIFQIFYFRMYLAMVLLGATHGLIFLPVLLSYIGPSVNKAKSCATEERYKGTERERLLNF
Outline: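 Methods give HUVEC (2,000) on chamber slides, settled overnight, then 0.1 µM drug or DMSO for 14 h; legend gives 0.2 μM for 24 h. Cells fixed in 4% paraformaldehyde for 15 min, then stained with 50 µg/ml filipin for 1 h in the dark. Imaged by confocal microscopy at 360/460 nm.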

[4] = target: Non-selective voltage-gated ion channel VDAC1 (Homo sapiens) (UniProt P21796); experiment: Binding affinity to VDAC1 (unknown origin) at 10 uM using itraconazole as probe by photoaffinity probe competitor assay
HUVEC [5] = experiment: Antiangiogenic activity in HUVEC assessed as inhibition of tube formation at 5 uM after 24 hrs by matrigel assay relative to control; format: functional; details: Homo sapiens
Outline: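 HUVEC (70,000 per well) plated on Matrigel-coated wells in medium containing drug or DMSO. After 24 h, stained with 2 μM calcein AM for 15 min, medium replaced, and tube networks imaged by fluorescence microscopy. Total tube length quantified from the images and compared with DMSO.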

[6] = target: Non-selective voltage-gated ion channel VDAC1 (Homo sapiens) (UniProt P21796); experiment: Binding affinity to VDAC1 in HUVEC assessed as AMPK phosphorylation at Thr172 residue after 24 hrs by Western blot analysis; format: cell-based
HUVEC [7] = experiment: Binding affinity to NPC1/VDAC1 in HUVEC assessed as reduction in mTOR-mediated S6K phosphorylation at Thr389 residue up to 1 uM after 24 hrs Western blot analysis; format: cell-based; details: Homo sapiens
Outline: (§3)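 HUVEC treated with 0.01, 0.03, 0.1, 0.3 or 1 μM drug, or DMSO, for 24 h. Lysed in RIPA buffer, protein normalized, then run on Western blot: 5% BSA block 1 h, primary antibody overnight at 4 °C, secondary 1 h, chemiluminescence imaging. Band gray value and area quantified; mean ± SD of three independent experiments.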

Cytochrome P450 3A4 [8] = target: T1, Cytochrome P450 3A4; experiment: Inhibition of human liver microsome CYP3A4 expressed in baculosomes using fluorogenic-DBOMF as substrate preincubated for 10 mins followed by substrate addition and measured after 60 mins by fluorescence based assay; format: ADME, microsomes
HUVEC [9] = experiment: Binding affinity to NPC1/VDAC1 in HUVEC assessed as reduction in mTOR phosphorylation at Ser2481 residue up to 1 uM after 24 hrs Western blot analysis; format: cell-based; details: Homo sapiens; outline: as §3
[10] = target: Non-selective voltage-gated ion channel VDAC1 (Homo sapiens) (UniProt P21796); experiment: Binding affinity to VDAC1 in HUVEC assessed as ACC1 phosphorylation at Ser79 residue at 0.01 to 1 uM after 24 hrs by Western blot analysis; format: cell-based; outline: as §3

Chain of Non-selective voltage-gated ion channel VDAC1 (Homo sapiens) (P21796 whole entry): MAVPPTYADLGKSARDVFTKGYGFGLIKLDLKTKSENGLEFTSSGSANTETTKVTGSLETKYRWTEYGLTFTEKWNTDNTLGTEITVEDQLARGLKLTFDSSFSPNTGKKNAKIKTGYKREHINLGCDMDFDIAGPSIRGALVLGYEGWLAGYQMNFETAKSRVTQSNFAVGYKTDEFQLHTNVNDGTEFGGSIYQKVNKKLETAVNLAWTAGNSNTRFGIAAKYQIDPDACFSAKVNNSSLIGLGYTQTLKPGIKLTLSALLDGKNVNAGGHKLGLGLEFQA
T1 sequence (P08684 whole entry): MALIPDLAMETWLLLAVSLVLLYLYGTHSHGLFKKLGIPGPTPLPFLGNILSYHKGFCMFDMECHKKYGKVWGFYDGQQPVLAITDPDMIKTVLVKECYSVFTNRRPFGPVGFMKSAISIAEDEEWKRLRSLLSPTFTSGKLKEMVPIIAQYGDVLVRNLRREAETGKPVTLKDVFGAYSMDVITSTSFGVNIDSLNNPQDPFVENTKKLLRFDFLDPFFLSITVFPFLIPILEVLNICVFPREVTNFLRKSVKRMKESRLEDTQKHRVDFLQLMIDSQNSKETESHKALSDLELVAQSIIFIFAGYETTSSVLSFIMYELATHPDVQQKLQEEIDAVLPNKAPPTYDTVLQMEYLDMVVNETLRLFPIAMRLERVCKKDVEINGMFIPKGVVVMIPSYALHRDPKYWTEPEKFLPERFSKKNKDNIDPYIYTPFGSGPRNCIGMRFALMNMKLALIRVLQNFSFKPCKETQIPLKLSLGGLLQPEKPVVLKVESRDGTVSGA
Chain of CYP3A4 (P08684 whole entry): as above

inhibition at 1 h, 1 µM (CYP3A4) | SMILES | IC50 (HUVEC [1]) | other results
17% | CCC(C)n1ncn(-c2ccc(N3CCN(c4ccc(OC[C@@H]5CO[C@@](Cn6ncnn6)(c6ccc(Cl)cc6Cl)O5)cc4)CC3)cc2)c1=O (some centres undefined) | 124 nM | 
18% | CCC(C)n1ncn(-c2ccc(N3CCN(c4ccc(OC[C@@H]5CO[C@@](CN6CCN(C)CC6)(c6ccc(Cl)cc6Cl)O5)cc4)CC3)cc2)c1=O (some centres undefined) | 396 nM | 
98% | CCC(C)n1ncn(-c2ccc(N3CCN(c4ccc(OC[C@@H]5CO[C@@](Cn6cnc(C)c6)(c6ccc(Cl)cc6Cl)O5)cc4)CC3)cc2)c1=O (some centres undefined) | 102 nM | 
6% | CCC(C)n1ncn(-c2ccc(N3CCN(c4ccc(OC[C@@H]5CO[C@@](Cn6ccnc6C(C)C)(c6ccc(Cl)cc6Cl)O5)cc4)CC3)cc2)c1=O (some centres undefined) | 84 nM | Activity [3]: Active
7% | CCc1nccn1C[C@@]1(c2ccc(Cl)cc2Cl)OC[C@@H](COc2ccc(N3CCN(c4ccc(-n5cnn(C(C)CC)c5=O)cc4)CC3)cc2)O1 (some centres undefined) | 224 nM | 
99% | CCC(C)n1ncn(-c2ccc(N3CCN(c4ccc(OC[C@@H]5CO[C@@](Cn6ccnc6)(c6ccc(Cl)cc6Cl)O5)cc4)CC3)cc2)c1=O (some centres undefined) | 85 nM | 
84% | CCC(C)n1ncn(-c2ccc(N3CCN(c4ccc(OCC5COC(Cn6cncn6)(c6ccc(Cl)cc6Cl)O5)cc4)CC3)cc2)c1=O (centres undefined) [ITRACONAZOLE] |  | inhibition at 5 µM (HUVEC [5]): 45%; Activity [3]: Active
71% | CCC(C)n1ncn(-c2ccc(N3CCN(c4ccc(OC[C@@H]5CO[C@@](Cn6ccnc6C)(c6ccc(Cl)cc6Cl)O5)cc4)CC3)cc2)c1=O (some centres undefined) | 173 nM | 
7% | CCC(C)n1ncn(-c2ccc(N3CCN(c4ccc(OC[C@@H]5CO[C@@](Cn6nnnc6C)(c6ccc(Cl)cc6Cl)O5)cc4)CC3)cc2)c1=O (some centres undefined) | 101 nM | 
16% | CCC(C)n1ncn(-c2ccc(N3CCN(c4ccc(OC[C@@H]5CO[C@@](CN6CCOCC6)(c6ccc(Cl)cc6Cl)O5)cc4)CC3)cc2)c1=O (some centres undefined) | 1180 nM | 

Further lines, the compound ahead of its results:

SMILES | inhibition at 1 h, 1 µM (CYP3A4) | IC50 (HUVEC [1]) | other results
CCC(C)n1ncn(-c2ccc(N3CCN(c4ccc(OC[C@@H]5CO[C@@](Cn6cccn6)(c6ccc(Cl)cc6Cl)O5)cc4)CC3)cc2)c1=O (some centres undefined) |  | 307 nM | inhibition (INH) (Cytochrome P450 3A4 [2]): Not Active
CCC(C)n1ncn(-c2ccc(N3CCN(c4ccc(OC[C@@H]5CO[C@@](CC6CCCC6)(c6ccc(Cl)cc6Cl)O5)cc4)CC3)cc2)c1=O (some centres undefined) |  | 512 nM | inhibition (INH) (Cytochrome P450 3A4 [2]): Not Active
CCC(C)n1ncn(-c2ccc(N3CCN(c4ccc(OC[C@@H]5CO[C@@](CC)(c6ccc(Cl)cc6Cl)O5)cc4)CC3)cc2)c1=O (some centres undefined) |  | 353 nM | inhibition (INH) (Cytochrome P450 3A4 [2]): Not Active
CCC(C)n1ncn(-c2ccc(N3CCN(c4ccc(OC[C@@H]5CO[C@@](Cn6cc(C)nc6C)(c6ccc(Cl)cc6Cl)O5)cc4)CC3)cc2)c1=O (some centres undefined) | 38% | 492 nM | 
CCC(C)n1ncn(-c2ccc(N3CCN(c4ccc(OC[C@@H]5CO[C@@](CN6CCNCC6)(c6ccc(Cl)cc6Cl)O5)cc4)CC3)cc2)c1=O (some centres undefined) | 91% | 608 nM | 
CCC(C)n1ncn(-c2ccc(N3CCN(c4ccc(OC[C@@H]5CO[C@@](Cn6cc(C(F)(F)F)nc6C)(c6ccc(Cl)cc6Cl)O5)cc4)CC3)cc2)c1=O (some centres undefined) |  | 441 nM | inhibition (INH) (Cytochrome P450 3A4 [2]): Not Active
CCC(C)n1ncn(-c2ccc(N3CCN(c4ccc(OC[C@@H]5CO[C@@](Cn6ccnc6-c6ccccc6)(c6ccc(Cl)cc6Cl)O5)cc4)CC3)cc2)c1=O (some centres undefined) | 23% | 136 nM | Activity [4]: Active
CCC(C)n1ncn(-c2ccc(N3CCN(c4ccc(OC[C@@H]5CO[C@@](Cn6cnc(C(F)(F)F)n6)(c6ccc(Cl)cc6Cl)O5)cc4)CC3)cc2)c1=O (some centres undefined) |  | 270 nM | inhibition (INH) (Cytochrome P450 3A4 [2]): Not Active; Activity [3]: Active
CCC(C)n1ncn(-c2ccc(N3CCN(c4ccc(OC[C@@H]5CO[C@@](CBr)(c6ccc(Cl)cc6Cl)O5)cc4)CC3)cc2)c1=O (some centres undefined) | 3% | 569 nM | 
CCC(C)n1ncn(-c2ccc(N3CCN(c4ccc(OC[C@@H]5CO[C@@](Cn6nnnc6-c6ccccc6)(c6ccc(Cl)cc6Cl)O5)cc4)CC3)cc2)c1=O (some centres undefined) | 18% | 119 nM | 
CCC(C)n1ncn(-c2ccc(N3CCN(c4ccc(OC[C@@H]5CO[C@@](CN(C)C)(c6ccc(Cl)cc6Cl)O5)cc4)CC3)cc2)c1=O (some centres undefined) |  | 1400 nM | inhibition (INH) (Cytochrome P450 3A4 [2]): Not Active
CCC(C)n1ncn(-c2ccc(N3CCN(c4ccc(OC[C@@H]5CO[C@@](Cc6ccccc6)(c6ccc(Cl)cc6Cl)O5)cc4)CC3)cc2)c1=O (some centres undefined) |  | 513 nM | inhibition (INH) (Cytochrome P450 3A4 [2]): Not Active
CCC(C)n1ncn(-c2ccc(N3CCN(c4ccc(OC[C@@H]5CO[C@@](Cn6c(C)cnc6C)(c6ccc(Cl)cc6Cl)O5)cc4)CC3)cc2)c1=O (some centres undefined) | 23% | 765 nM | 
CCC(C)n1ncn(-c2ccc(N3CCN(c4ccc(OC[C@@H]5COC(c6ccc(Cl)cc6Cl)O5)cc4)CC3)cc2)c1=O (mixture of isomers) |  | 328 nM | inhibition (INH) (Cytochrome P450 3A4 [2]): Not Active
CCC(C)n1ncn(-c2ccc(N3CCN(c4ccc(OC[C@@H]5CO[C@@](Cn6cnc(C)n6)(c6ccc(Cl)cc6Cl)O5)cc4)CC3)cc2)c1=O (some centres undefined) | 30% | 272 nM | 
CCC(C)n1ncn(-c2ccc(N3CCN(c4ccc(OC[C@@H]5CO[C@@](Cn6nc(C)nc6C)(c6ccc(Cl)cc6Cl)O5)cc4)CC3)cc2)c1=O (some centres undefined) | 27% | 221 nM | 
CCC(C)n1ncn(-c2ccc(N3CCN(c4ccc(OC[C@@H]5CO[C@@](Cn6cnnn6)(c6ccc(Cl)cc6Cl)O5)cc4)CC3)cc2)c1=O (some centres undefined) | 2% |  | Activity [6]: Dose-dependent effect; Activity (HUVEC [7]): Active; EC50 (Cytochrome P450 3A4 [8]): > 20000 nM; Activity [3]: Active; Activity (HUVEC [9]): Active; Activity [10]: Active; Activity [4]: Active
